From article PMC8961603 (RSC Advances, 2022) come the findings set out here.

In brackets after ≈: the same amount, converted by molar mass. Entries after “also recorded” stand apart in the source; their conditions may differ.

Data set [1] is described as follows: In vitro cytotoxicity assay. In kind it is cell-based. Conditions: African green monkey, Vero cells, Vero IC50 cytotoxicity, MTT.
The test system of data set [2] is third stage instar larvae of Aedes aegypti. The data set is described as follows: Larvicidal bioassay. In kind it is in vivo. Conditions: for larvicidal activity (in words): 24, 48 and 72 h exposure, 50-250 μg ml^−1.
Data set [3] concerns human blood cells (red blood cell suspension). The data set is described as follows: Haemolytic assay. The data set is classed as cell-based. The procedure, abridged: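 Fresh anticoagulated human blood spun 10 min at 2000 rpm; pellet resuspended in 0.9% NaCl to a 2% v/v red cell suspension. Cells incubated with test compound at 25, 50 or 100 μg ml−1 for 1 h at 37 °C, 5% CO2. Haemoglobin release read at 540 nm. Controls were 1% v/v NaOH for complete lysis and 0.9% NaCl for none. Percent haemolysis was calculated.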

Data set [4] concerns Aedes aegypti larvae (midgut). Nature of the data set: Histopathological analysis of larvae. In kind it is in vivo. Conditions: 72 h exposure.
The next data set deals with Vero cells. The data set is described as follows: In vitro cytotoxicity assay. In kind it is cell-based. Conditions: MTT.
The mark [5] stands for this setting: 48 h exposure, log probit analysis.
The mark [6] stands for this setting: 72 h exposure, log probit analysis.
Setting [7] is: Aedes aegypti, 24 h, 24 h exposure, log probit analysis.
The mark [8] stands for this setting: Aedes aegypti, 48 h, 48 h exposure, log probit analysis.
Where [9] appears, read: Aedes aegypti, 72 h, 72 h exposure, log probit analysis.
Where [10] appears, read: 24 h exposure, log probit analysis.
Setting [11] is: larvicidal LC50 used in QSAR training set, exposure time not given.

`NC(=S)NNC(=O)/C=C/c1ccc(N)cc1` [ACA 3, 2-[(2E)-3-(4-Aminophenyl)prop-2-enoyl]hydrazine-1-carbothioamide]: the IC50 (usually the point on the concentration scale where inhibition reaches its midpoint) in data set [1] stood at 254 ± 0.03 µg/mL (≈ 1070 µM).
Take `CC(=O)OCC(CCn1cnc2cnc(N)nc21)COC(C)=O` [FMCV, Famciclovir, reference compound]: inhibition in data set [1] was half-maximal at 270 ± 0.2 µg/mL (≈ 840 µM) (IC50). For the same compound, the LC90 in data set [2] (setting [5]) is listed as 241.010 ppm; in data set [2] (setting [6]), 179.532 ppm. The figures for the LC50 in data set [2] (setting [7]), in data set [2] (setting [8]) and in data set [2] (setting [9]) were 248 µg/mL, 203 µg/mL and 139 µg/mL, respectively. Moreover, the “Hemolytic (%)” value stood at 4.802% in data set [3] (Conc. 25 PPM), 6.448% in data set [3] (Conc. 50 PPM) and 8.901% in data set [3] (Conc. 100 PPM).
For `Cc1cccc(C2=NN3C(=NCN3/C=C/c3ccccc3)S2)c1` [CATD 2, 2-(3-Methylphenyl)-5-[(E)-2-phenylethenyl]-5,6-dihydro[1,2,4]triazolo[5,1-b][1,3,4]thiadiazole], the “histopathological findings in larvae” value in data set [4] is listed as “severe lesions that primarily affected the midgut epithelium”. The same compound came in with an IC50 in data set [1] of 218 ± 0.02 µg/mL (≈ 680 µM). Besides, the “larvicidal activity (in words)” value in data set [2] is reported as “effectively showed larvicidal activity”. Further, the results for the LC90 in data set [2] (setting [10]), in data set [2] (setting [5]) and in data set [2] (setting [6]) were 311.453 ppm, 241.010 ppm and 179.532 ppm, respectively. Moreover, the LC50 (as a rule, the concentration that kills 50% of the test population) came to 187 µg/mL in data set [2] (setting [7]), 132 µg/mL in data set [2] (setting [8]) and 86.6 µg/mL in data set [2] (setting [9]). In addition, the “Hemolytic (%)” value in data set [3] (Conc. 25 PPM) turned out to be 4.605%; in data set [3] (Conc. 50 PPM), 5.367%; in data set [3] (Conc. 100 PPM), 5.759%.
In the case of “2-(3-Methylphenyl)-5-[(E)-2-phenylethenyl]-5,6-dihydro[1,2,4]triazolo[5,1-b][1,3,4]thia diazole [CATD 4]”, the “Vero IC50 cytotoxicity” value in the data set on Vero cells was found to be 252 ± 0.20 µg/mL. In addition, in data set [2] (setting [11]), the LC50 was determined as 0.15 µM.
On to “2-{[(4-Chlorophenyl) methylidene] amino}-1-[(E)-2-phenylethenyl]-2,5-dihydro-1H-1,2,4-triazole-3-thiol [CA 1]”, for which, in the data set with Vero cells, the “Vero IC50 cytotoxicity” value was 309 ± 0.21 µg/mL. The LC50 in data set [2] (setting [11]) stood at 0.13 µM.
`Nc1ccc(/C=C/C(=O)NNc2ccc([N+](=O)[O-])cc2[N+](=O)[O-])cc1` [ACA 1, (2E)-3-(4-Aminophenyl)-N′-(2,4-dinitrophenyl)prop-2-enehydrazide] registered a 50% inhibitory concentration (IC50) in data set [1] of 285 ± 0.05 µg/mL (≈ 830 µM).
Consider “(2E)-3-(4-Aminophenyl)-N′-(2,4-dinitrophenyl)prop-2-enehydrazide [ACA 4]”, for which the “histopathological findings in larvae” value in data set [4] is reported as “severe lesions that primarily affected the midgut epithelium”. In addition, the “Vero IC50 cytotoxicity” value in the data set on Vero cells was 328 ± 0.02 µg/mL. For the same compound, the “larvicidal activity (in words)” value in data set [2] is recorded as “slow mortality; also recorded: effectively showed larvicidal activity”. The LC50 in data set [2] (setting [10]) amounted to 101.176 ppm; in data set [2] (setting [5]), 88.823 ppm; in data set [2] (setting [6]), 47.347 ppm; in data set [2] (setting [11]), 0.10 µM. The LC90 in data set [2] (setting [10]) is 358.428 ppm; in data set [2] (setting [5]), 323.217 ppm; in data set [2] (setting [6]), 240.784 ppm. The “Hemolytic (%)” value was found to be 1.736% in data set [3] (Conc. 25 PPM), 2.122% in data set [3] (Conc. 50 PPM) and 3.460% in data set [3] (Conc. 100 PPM).
“1-[(E)-2-Phenylethenyl]-2-{[(3,4,5-trimethoxy phenyl) methylidene] amino}-2,5-dihydro-1H-1,2,4-triazole-3-thiol [CA 5]”: the “Vero IC50 cytotoxicity” value in the data set on Vero cells turned out to be 223 ± 0.05 µg/mL.
Turning to `CN(C)c1ccc(/C=C/C=NN2C(S)=NCN2/C=C/c2ccccc2)cc1` [CA 11, 2-({(2E)-3-[4-(Dimethylamino)phenyl]prop-2-en-1-ylidene}amino)-1-[(E)-2-phenylethenyl]-2,5-dihydro-1H-1,2,4-triazole-3-thiol], in data set [1], the IC50 was 229 ± 0.02 µg/mL (≈ 607 µM).
On to `COc1cc(C=NN2C(S)=NCN2/C=C/c2ccccc2)ccc1O` [CA 7, 2-Methoxy-4-[({2-[(E)-2-phenylethenyl]-5-sulfanyl-2,3-dihydro-1H-1,2,4-triazol-1-yl}imino)methyl] phenol], for which inhibition in data set [1] was half-maximal at 295 ± 0.04 µg/mL (≈ 832 µM) (IC50).
As to `CC(C)=CCc1c(O)cc(O)c2c1O[C@H](c1ccccc1)CC2=O` [Glabranin, reference compound], half-maximal inhibition in data set [1] (IC50) required 252 ± 0.2 µg/mL (≈ 777 µM). In addition, the LC90 came to 311.453 ppm in data set [2] (setting [10]), 241.010 ppm in data set [2] (setting [5]) and 179.532 ppm in data set [2] (setting [6]). The LC50 in data set [2] (setting [7]) turned out to be 258 µg/mL; in data set [2] (setting [8]) it was 199 µg/mL; in data set [2] (setting [9]), 140 µg/mL. Further, the “Hemolytic (%)” value is given as 2.326% in data set [3] (Conc. 25 PPM), 4.713% in data set [3] (Conc. 50 PPM) and 5.217% in data set [3] (Conc. 100 PPM).
In data set [1], `Oc1ccc(C2=NN3C(=NCN3/C=C/c3ccccc3)S2)cc1O` [CATD 3, 4-{5-[(E)-2-Phenylethenyl]-5,6-dihydro[1,2,4]triazolo[5,1-b][1,3,4]thiadiazol-2-yl}benzene-1,2-diol] displayed an IC50 of 270 ± 0.2 µg/mL (≈ 798 µM).
With `SC1=NCN(/C=C/c2ccccc2)N1N=Cc1ccc(Br)cc1` [CA 10, 2-{[(4-Bromophenyl)methylidene]amino}-1-[(E)-2-phenylethenyl]-2,5-dihydro-1H-1,2,4-triazole-3-thiol], half-maximal inhibition in data set [1] (IC50) required 241 ± 0.01 µg/mL (≈ 622 µM). Besides, the results for the LC90 in data set [2] (setting [10]), in data set [2] (setting [5]) and in data set [2] (setting [6]) were 210.414 ppm, 172.096 ppm and 122.913 ppm, respectively. For the same compound, the LC50 turned out to be 156 µg/mL in data set [2] (setting [7]), 121 µg/mL in data set [2] (setting [8]) and 50.3 µg/mL in data set [2] (setting [9]).
On to `O=[N+]([O-])c1ccc(C=NN2C(S)=NCN2/C=C/c2ccccc2)cc1` [CA 9, 2-{[(4-Nitrophenyl)methylidene]amino}-1-[(E)-2-phenylethenyl]-2,5-dihydro-1H-1,2,4-triazole-3-thiol], for which, in data set [1], the IC50 was determined as 235 ± 0.05 µg/mL (≈ 665 µM).
